# ALR inh – inhibitors of human ALR sulfhydryl oxidase, primary screen, biochemical, H2O2 detection, HRP-luminol luminescence, single point | FAD-linked sulfhydryl oxidase ALR (Homo sapiens), P55789 | purified ALR, DTT oxidation | inhibition, % (concentration not given with the values) | 290,000 compounds, 3.8% hits | AID 485317, 2010;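 active = mean replicate inhibition above about 79%, with every replicate also reaching it, limit read from the data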
# Target sequence (P55789 whole entry, looked up): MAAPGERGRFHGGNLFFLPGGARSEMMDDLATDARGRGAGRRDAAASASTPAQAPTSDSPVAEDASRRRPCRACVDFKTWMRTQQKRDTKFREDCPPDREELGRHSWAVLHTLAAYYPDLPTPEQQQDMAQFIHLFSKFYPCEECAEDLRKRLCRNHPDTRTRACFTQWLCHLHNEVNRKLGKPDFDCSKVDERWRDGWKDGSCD
# core dimer inh – inhibitors of HCV core protein dimerization, primary screen, biochemical, TR-FRET, high-throughput; 300,000 compounds, 0.33% hits; AID 1899, 2009; inhibition, % at 5 µM; TR-FRET GST/Flag-core106 dimerization, 1536-well;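 active = inhibition above the mean of all tested compounds plus 3 SD, set per screening campaign, cut at about 45% in these data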
#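 Assay system: Tagged HCV core106 pair (GST and Flag) | Buffer or medium: KF-containing HEPES buffer, pH 7.45, DTT, CHAPS, BSA | Also added: Eu donor and XL665 acceptor anti-tag antibodies | Dosing: One concentration, 5 µM, in 0.5% DMSO | Timing: 4 h at 22.5 °C | Technique: TR-FRET 671 and 617 nm emission | Repeats: Singlicate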
# M18AAP inhibitor – PfM18AAP inhibitors, malaria aminopeptidase, primary screen, biochemical, QFRET, recombinant enzyme; M18 aspartyl aminopeptidase (Plasmodium falciparum 3D7); H-Glu-NHMec fluorogenic cleavage; inhibition, % at 7.35 µM; 290,000 compounds, 1.2% hits; AID 1822, 2009;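 active = inhibition above the campaign mean inhibition over all tested compounds plus 3 SD, cut at about 28% in these data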;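 note: 0% = plate median of test compound wells and 100% = 2 mM ZnCl2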
# EBNA-1 inh – EBNA-1 DNA-binding inhibitors, primary screen, biochemical, fluorescence polarization | inhibition, % at 14.8 µM | 300,000 compounds, 0.34% hits; in the data active = inhibition above about 28%
# ZTA counter – blocks Epstein-Barr virus ZTA, an EBNA-1 counter-screen. ZTA-DNA binding, fluorescence polarization. P03206. inhibition, % at 11 µM. AID 2234. 320,000 compounds, 0.15% hits; in the data active = inhibition above about 33%
# Target sequence (P03206 whole entry, looked up): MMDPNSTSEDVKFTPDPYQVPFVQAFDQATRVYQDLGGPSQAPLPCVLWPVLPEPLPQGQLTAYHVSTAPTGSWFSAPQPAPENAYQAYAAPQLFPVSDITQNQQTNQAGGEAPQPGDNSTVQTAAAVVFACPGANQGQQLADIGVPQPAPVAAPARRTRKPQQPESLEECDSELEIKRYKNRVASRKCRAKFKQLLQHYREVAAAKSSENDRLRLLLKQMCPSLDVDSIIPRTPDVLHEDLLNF
# HCV NS3 hel inh – inhibitors of HCV NS3 helicase, primary screen, biochemical, Cy5 molecular beacon fluorescence. Hepatitis C virus NS3 helicase. NS3 helicase DNA unwinding. inhibition, % at 10.9 µM. 290,000 compounds, 0.56% hits. AID 1800, 2009;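 active = inhibition above the mean of all tested compounds plus 3 SD, set per campaign, cut at about 35% in these data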;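 note: 0% = DMSO wells and 100% = thioflavine S control wells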
#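 Measured by: Cy5 fluorescence, 0 and 60 min reads / Assay system: NS3 helicase fragment of HCV / Control set: low DMSO, high thioflavine S at 110 µM / Times: 1 h reaction at 25 °C, ATP-initiated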
# EBNA-1 inh conf – EBNA-1 DNA-binding inhibitors, retest, confirmation, biochemical, fluorescence polarization, triplicate; Recombinant EBNA-1 DBD, Cy5-DNA fluorescence polarization; AID 2292, 2010; inhibition, % at 14.8 µM; 830 compounds, 35% hits; shares compounds with EBNA-1 inh;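 active = mean inhibition across replicates above a set limit taken from the earlier primary screen, cut at about 28% in these data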;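 note: plate controls were EBNA-1 protein with DMSO for no effect and wells lacking EBNA-1 for full effect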
# ZTA DNA inh trip – EBV Zta DNA binding inhibitors, counter-screen for EBNA-1 inhibitor project, biochemical, fluorescence polarization, triplicate | shares compounds with EBNA-1 inh | Zta-ZRE DNA binding, Cy5 fluorescence polarization | inhibition, % at 11.1 µM | 830 tested, under 10 active | AID 2328, 2010;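 active = mean inhibition over triplicates above a set limit taken from the primary EBNA-1 screen, cut at about 37% in these data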;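 note: purified full length Zta protein with Cy5 labeled ZRE DNA probe; 0% = Zta with DMSO and 100% = wells lacking Zta protein; inhibitors lower polarization by freeing the labeled DNA probe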
# The depositor's hits bear a star; / = not tested or not shown; + = active, no number. Only some compounds are listed: those with a hit (about 5.2% of all), similar ones and a draw of the others.
SMILES,ALR inh,core dimer inh,M18AAP inhibitor,EBNA-1 inh,ZTA counter,HCV NS3 hel inh,EBNA-1 inh conf,ZTA DNA inh trip
CCOC(=O)C1=C(C)Nc2nc(SCC)nn2C1c1ccc(OC)cc1 (centres undefined),0,-2,3,33*,2,-5,6,2
Cc1csc2ncnc(N3CCN(C(=S)Nc4ccc(F)cc4F)CC3)c12,-3,4,6,3,3,24,/,/
CCCC(=O)N(Cc1cc(=O)[nH]c2ccccc12)c1ccccc1OC,9,0,-4,28*,-5,-2,-2,3
S=c1[nH]nc(-c2n[nH]c3c2CCC3)n1/N=C/C=C/c1ccccc1,48,3,9,8,-2,-8,/,/
O=C(O)c1ccccc1C(=O)Nc1c(-c2ccccc2)nc2ccccn12,2,-4,-16,3,-5,-2,/,/
COc1ccccc1NC(=O)Cn1c2ccccc2c2nc3n(c(=O)c21)CCS3,1,7,2,44*,-15,-3,0,-8
COc1ccc(C(C)(C)NC(=O)C2CCC(=O)N(C3CCCC3)C2)cc1OC (centres undefined),-1,-6,-4,-4,-10,2,/,/
CCOc1ncccc1C(=O)OCC(=O)Nc1ccc(C(N)=O)cc1,/,0,4,+,-5,0,7,11
Cc1ccc(S(=O)(=O)Nc2c(NC3CCCCC3)c3ccccc3oc2=O)cc1,29,2,2,-1,-9,26,/,/
O=C(NCCCn1ccnc1)Nc1ccc2c(c1)OCO2,/,-10,5,0,-16,-2,/,/
CC1CC(C)CN(C(=O)c2cccc(S(=O)(=O)Nc3cc(C(F)(F)F)ccc3Cl)c2)C1 (centres undefined),3,21,-1,30*,10,24,2,-6
Cc1onc(-c2ccccc2)c1C(=O)N/N=C/c1cc2c(cc1Cl)OCO2,-2,0,3,2,1,4,/,/
Cc1ccc2[nH]c3c(=O)n(Cc4ccco4)cnc3c2c1,/,4,-2,51*,15,-5,55*,4
CC1(c2ccccc2)NC(=O)N(CCN2C(=O)c3ccccc3C2=O)C1=O (centres undefined),/,-5,1,59*,0,-27,1,-1
CC(C)c1ccc(O)c(N)c1,-2,-2,17,5,2,9,/,/
COC(=O)c1ccc2c(=O)n(CCCCCC(=O)NCc3ccc4c(c3)OCO4)c(=O)[nH]c2c1,-1,3,10,63*,0,-8,24,-14
CC1=C(C(=O)O)N2C(=O)C(NC(=O)c3nn(C)cc3Cl)C2SC1 (centres undefined),-7,0,2,-4,12,5,/,/
CCc1ccc(-c2nc(CSCC(=O)NC3CC3)c(C)o2)cc1,70,5,0,-1,3,-2,/,/
COc1cc(OC)cc(C(=O)OC/C(O)=C(\C#N)c2nc3ccccc3[nH]2)c1,/,3,-1,3,2,-4,/,/
CS(=O)(=O)c1ccc(Sc2nc3ccccc3[nH]2)c([N+](=O)[O-])c1,-43,4,3,18,6,-7,/,/
CCC(=O)Nc1cccc(C2=NOC3(C2)C[C@@H](C(N)=O)N(C(=O)c2ccccc2C(=O)c2ccccc2)C3)c1 (some centres undefined),-14,-11,/,2,11,/,/,/

# Screening data: PubChem BioAssay, several laboratories
